According to ChEMBL document CHEMBL4808225, “Discovery and Characterization of Selective and Ligand-Efficient DYRK Inhibitors” (J Med Chem, 2021):
Converted amounts (≈) assume the structure as drawn.

Experiments:
[1] = biological target: Dual specificity protein kinase CLK3 (Homo sapiens) (UniProt P49761); test: Inhibition of wild-type human full length CLK3 (M1 to R490 residues) expressed in bacterial expression system assessed as remaining activity at 1 uM by Kinomescan method relative to control
Method in brief: (§1)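 KINOMEscan competition binding panel run with inhibitor at 1 μM; read-out is remaining kinase activity (percent of control).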

[2] = Metabolic stability in human liver microsomes; assay type: ADME, Microsome; details: read-out: Stabilty
[3] = biological target: Homeodomain-interacting protein kinase 2 (Homo sapiens, UniProt Q9H2X6); test: Binding affinity to wild-type human partial length HIPK2 (M153 to S564 residues) expressed in mammalian expression system measured after 1 hr by competitive binding assay
Sequence of Homeodomain-interacting protein kinase 2 (Q9H2X6 whole entry, the tested form may be a part): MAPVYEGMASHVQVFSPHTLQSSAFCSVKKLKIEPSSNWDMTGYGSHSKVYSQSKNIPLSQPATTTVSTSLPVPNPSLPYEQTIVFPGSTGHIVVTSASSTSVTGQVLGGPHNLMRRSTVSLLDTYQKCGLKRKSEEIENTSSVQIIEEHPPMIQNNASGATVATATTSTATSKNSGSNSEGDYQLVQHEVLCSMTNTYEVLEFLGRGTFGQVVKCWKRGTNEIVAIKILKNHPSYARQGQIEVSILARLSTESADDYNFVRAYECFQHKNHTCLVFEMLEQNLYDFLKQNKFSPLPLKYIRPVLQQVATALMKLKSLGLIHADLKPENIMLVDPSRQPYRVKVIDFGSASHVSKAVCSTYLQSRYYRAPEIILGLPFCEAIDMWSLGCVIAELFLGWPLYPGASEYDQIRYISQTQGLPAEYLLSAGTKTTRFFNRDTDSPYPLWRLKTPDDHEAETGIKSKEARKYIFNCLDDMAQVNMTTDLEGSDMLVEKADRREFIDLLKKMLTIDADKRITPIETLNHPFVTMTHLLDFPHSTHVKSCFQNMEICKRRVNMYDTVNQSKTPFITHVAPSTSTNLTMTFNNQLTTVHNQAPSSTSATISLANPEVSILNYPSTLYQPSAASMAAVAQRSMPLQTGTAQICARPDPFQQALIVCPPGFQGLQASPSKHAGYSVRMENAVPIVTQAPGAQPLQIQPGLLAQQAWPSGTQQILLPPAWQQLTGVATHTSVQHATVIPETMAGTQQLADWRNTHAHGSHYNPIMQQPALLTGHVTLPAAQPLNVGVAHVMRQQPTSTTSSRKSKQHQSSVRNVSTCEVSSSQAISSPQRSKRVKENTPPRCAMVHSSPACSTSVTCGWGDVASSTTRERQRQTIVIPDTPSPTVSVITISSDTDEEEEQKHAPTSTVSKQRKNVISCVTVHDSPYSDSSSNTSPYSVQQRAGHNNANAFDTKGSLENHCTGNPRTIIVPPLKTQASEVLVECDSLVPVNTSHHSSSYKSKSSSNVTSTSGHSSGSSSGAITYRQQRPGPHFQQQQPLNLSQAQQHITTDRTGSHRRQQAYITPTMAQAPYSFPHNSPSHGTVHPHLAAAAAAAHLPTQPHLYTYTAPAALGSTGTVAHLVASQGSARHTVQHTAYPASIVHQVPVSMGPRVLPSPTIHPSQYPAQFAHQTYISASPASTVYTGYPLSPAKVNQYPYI

[4] = Toxicity in Sprague-Dawley rat assessed as adverse effect at 1 mg/kg, iv; assay type: organism-based; details: in vivo
Method in brief: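 Fed Sprague–Dawley rats (n = 3) received one 1 mg/kg iv dose; adverse effects were recorded during the pharmacokinetic study.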

[5] = AUClast in Sprague-Dawley rat at 1 mg/kg, iv; assay type: ADME, organism-based; set-up: route intravenous, time 0 - last, dose 1 mg/kg; details: in vivo
Method in brief: (§2)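 Single intravenous dose of 1 mg/kg given to fed Sprague–Dawley rats (n = 3); plasma and brain samples collected for pharmacokinetic parameters, with total brain:plasma ratio computed.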

[6] = biological target: Serine/threonine-protein kinase WNK2 (Homo sapiens, UniProt Q9Y3S1); test: Binding affinity to wild-type human partial length WNK2 (V47 to D482 residues) expressed in mammalian expression system measured after 1 hr by competitive binding assay
Sequence of Serine/threonine-protein kinase WNK2 (Q9Y3S1 whole entry, the tested form may be a part): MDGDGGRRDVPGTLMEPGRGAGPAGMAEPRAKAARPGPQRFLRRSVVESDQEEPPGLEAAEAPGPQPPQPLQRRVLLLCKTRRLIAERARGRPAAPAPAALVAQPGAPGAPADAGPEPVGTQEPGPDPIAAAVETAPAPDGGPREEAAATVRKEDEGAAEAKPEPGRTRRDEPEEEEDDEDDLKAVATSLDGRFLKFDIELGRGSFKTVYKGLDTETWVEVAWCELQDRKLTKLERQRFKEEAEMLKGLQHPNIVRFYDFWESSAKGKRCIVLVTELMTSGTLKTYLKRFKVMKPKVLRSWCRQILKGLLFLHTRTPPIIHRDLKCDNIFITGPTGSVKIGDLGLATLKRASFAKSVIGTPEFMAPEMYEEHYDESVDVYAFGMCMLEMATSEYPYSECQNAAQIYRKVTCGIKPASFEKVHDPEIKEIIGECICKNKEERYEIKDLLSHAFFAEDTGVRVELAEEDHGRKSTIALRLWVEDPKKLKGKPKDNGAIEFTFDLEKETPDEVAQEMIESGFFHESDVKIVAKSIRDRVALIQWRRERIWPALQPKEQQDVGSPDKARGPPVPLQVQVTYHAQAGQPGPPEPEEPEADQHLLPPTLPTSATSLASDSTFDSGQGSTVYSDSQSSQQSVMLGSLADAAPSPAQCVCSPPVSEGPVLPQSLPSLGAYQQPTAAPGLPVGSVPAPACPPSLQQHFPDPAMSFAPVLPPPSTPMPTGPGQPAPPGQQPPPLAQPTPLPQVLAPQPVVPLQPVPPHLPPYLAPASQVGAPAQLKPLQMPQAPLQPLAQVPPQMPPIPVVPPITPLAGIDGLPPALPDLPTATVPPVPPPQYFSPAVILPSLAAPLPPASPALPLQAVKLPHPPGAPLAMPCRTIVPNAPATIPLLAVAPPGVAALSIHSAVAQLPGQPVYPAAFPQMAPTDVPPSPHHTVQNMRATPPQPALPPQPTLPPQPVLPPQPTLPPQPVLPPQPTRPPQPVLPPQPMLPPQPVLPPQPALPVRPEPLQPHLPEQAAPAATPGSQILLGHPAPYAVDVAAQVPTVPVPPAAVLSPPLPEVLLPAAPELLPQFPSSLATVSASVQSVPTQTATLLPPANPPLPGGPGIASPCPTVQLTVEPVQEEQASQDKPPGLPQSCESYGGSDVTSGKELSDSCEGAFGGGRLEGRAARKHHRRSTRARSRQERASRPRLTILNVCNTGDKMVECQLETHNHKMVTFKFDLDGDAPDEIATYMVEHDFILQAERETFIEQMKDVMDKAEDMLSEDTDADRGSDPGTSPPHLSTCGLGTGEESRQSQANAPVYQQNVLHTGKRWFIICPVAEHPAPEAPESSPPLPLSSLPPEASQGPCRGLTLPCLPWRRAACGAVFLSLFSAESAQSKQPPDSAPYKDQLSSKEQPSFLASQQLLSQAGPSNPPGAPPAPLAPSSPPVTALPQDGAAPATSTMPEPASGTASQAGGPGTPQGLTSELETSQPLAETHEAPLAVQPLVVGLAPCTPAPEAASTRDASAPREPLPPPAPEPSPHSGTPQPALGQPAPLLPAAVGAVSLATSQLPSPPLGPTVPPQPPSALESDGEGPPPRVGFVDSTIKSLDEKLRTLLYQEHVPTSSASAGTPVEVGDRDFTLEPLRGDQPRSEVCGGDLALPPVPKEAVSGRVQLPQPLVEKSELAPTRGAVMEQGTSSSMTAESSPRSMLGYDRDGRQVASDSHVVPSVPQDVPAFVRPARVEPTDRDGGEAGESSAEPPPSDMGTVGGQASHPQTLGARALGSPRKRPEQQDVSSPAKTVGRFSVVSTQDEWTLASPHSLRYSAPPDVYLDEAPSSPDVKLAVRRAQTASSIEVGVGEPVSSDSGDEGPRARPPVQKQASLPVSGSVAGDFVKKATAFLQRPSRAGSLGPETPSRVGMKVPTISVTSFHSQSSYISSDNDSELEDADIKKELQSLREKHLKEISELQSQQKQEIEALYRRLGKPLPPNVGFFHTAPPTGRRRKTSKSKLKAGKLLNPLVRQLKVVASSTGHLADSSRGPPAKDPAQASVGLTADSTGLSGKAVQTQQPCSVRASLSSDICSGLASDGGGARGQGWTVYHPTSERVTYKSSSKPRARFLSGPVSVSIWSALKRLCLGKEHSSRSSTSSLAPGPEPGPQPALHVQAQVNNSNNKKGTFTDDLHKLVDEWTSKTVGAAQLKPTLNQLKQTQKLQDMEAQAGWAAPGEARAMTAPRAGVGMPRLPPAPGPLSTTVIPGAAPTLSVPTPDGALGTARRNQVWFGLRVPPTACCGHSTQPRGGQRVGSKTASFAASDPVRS

[7] = Half life in Sprague-Dawley rat at 1 mg/kg, iv; assay type: ADME, organism-based; details: in vivo; method in brief: as §2
[8] = Ratio of drug concentration in brain to plasma in Sprague-Dawley rat at 1 mg/kg, iv; assay type: ADME, organism-based; method in brief: as §2
[9] = biological target: T1, Dual specificity protein kinase CLK1 (Homo sapiens, UniProt P49759); test: Binding affinity to wild-type human full length CLK1 (M1 to I484 residues) expressed in bacterial expression system measured after 1 hr by competitive binding assay
[10] = Initial plasma concentration in Sprague-Dawley rat at 1 mg/kg, iv; assay type: ADME, organism-based; details: in vivo; method in brief: as §2
[11] = Metabolic stability in rat liver microsomes; assay type: ADME, Microsome; details: read-out: Stabilty
[12] = biological target: Calcium/calmodulin-dependent protein kinase type 1B (Homo sapiens, UniProt Q6P2M8); test: Binding affinity to wild-type human partial length CAMK1B (W9 to A311 residues) expressed in mammalian expression system measured after 1 hr by competitive binding assay
Sequence of Calcium/calmodulin-dependent protein kinase type 1B (Q6P2M8 whole entry, the tested form may be a part): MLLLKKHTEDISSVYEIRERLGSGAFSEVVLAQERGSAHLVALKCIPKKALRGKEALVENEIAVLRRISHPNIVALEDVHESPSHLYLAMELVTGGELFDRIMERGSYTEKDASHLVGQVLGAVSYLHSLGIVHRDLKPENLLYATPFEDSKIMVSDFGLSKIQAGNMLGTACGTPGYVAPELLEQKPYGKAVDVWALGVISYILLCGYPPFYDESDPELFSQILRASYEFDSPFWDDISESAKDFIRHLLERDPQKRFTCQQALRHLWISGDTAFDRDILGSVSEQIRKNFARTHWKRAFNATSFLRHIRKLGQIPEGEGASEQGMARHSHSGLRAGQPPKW

[13] = biological target: T2, Dual specificity tyrosine-phosphorylation-regulated kinase 2 (Homo sapiens) (UniProt Q92630); test: Inhibition of wild-type human full length DYRK2 (M1 to S528 residues) expressed in mammalian expression system assessed as remaining activity at 1 uM by Kinomescan method relative to control; method in brief: as §1
T2 sequence (whole entry): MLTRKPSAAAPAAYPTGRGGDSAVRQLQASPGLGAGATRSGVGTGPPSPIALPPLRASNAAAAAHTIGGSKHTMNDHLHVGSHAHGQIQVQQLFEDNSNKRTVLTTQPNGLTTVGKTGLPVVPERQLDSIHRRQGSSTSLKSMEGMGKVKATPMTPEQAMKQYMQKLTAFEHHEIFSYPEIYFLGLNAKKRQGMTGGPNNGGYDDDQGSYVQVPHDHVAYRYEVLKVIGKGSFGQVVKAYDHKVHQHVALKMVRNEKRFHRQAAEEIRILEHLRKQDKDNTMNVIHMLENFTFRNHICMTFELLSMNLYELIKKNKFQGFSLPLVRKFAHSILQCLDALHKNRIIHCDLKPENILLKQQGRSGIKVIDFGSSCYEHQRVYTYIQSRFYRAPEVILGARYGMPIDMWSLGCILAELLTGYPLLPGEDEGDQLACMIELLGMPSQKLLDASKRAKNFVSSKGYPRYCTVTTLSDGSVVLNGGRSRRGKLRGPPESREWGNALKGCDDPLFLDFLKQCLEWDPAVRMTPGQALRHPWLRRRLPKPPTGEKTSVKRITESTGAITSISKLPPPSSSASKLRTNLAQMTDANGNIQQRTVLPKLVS

[14] = biological target: T3, Dual specificity tyrosine-phosphorylation-regulated kinase 2 (Homo sapiens, UniProt Q92630); test: Binding affinity to wild-type human full length DYRK2 (M1 to S528 residues) expressed in mammalian expression system measured after 1 hr by competitive binding assay
T3 sequence (Q92630 whole entry): T2 sequence (whole entry)

[15] = biological target: Dual specificity tyrosine-phosphorylation-regulated kinase 1B (Homo sapiens) (UniProt Q9Y463); test: Inhibition of wild-type human full length DYRK1B (M1 to S629 residues) expressed in bacterial expression system assessed as remaining activity at 1 uM by Kinomescan method relative to control; method in brief: as §1
Sequence of Dual specificity tyrosine-phosphorylation-regulated kinase 1B (Homo sapiens) (Q9Y463 whole entry, looked up, the tested form may be a part): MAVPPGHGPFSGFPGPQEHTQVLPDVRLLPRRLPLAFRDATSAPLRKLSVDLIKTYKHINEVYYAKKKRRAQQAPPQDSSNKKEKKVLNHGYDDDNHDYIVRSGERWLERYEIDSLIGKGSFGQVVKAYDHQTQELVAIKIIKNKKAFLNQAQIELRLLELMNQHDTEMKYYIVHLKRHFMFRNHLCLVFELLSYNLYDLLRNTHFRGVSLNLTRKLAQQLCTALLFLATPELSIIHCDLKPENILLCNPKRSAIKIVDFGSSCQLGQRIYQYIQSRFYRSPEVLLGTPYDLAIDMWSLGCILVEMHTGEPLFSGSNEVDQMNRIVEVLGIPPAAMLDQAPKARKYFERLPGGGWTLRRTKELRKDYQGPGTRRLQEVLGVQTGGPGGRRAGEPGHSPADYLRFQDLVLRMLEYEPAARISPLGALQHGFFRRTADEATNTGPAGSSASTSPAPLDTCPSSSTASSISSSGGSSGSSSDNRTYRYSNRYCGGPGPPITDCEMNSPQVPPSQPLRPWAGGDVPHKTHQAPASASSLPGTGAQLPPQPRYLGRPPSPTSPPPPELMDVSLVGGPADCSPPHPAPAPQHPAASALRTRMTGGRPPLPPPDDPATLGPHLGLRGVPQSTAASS

[16] = biological target: Glycogen synthase kinase-3 beta (Homo sapiens) (UniProt P49841); test: Inhibition of wild-type human full length GSK3B (M1 to T433 residues) expressed in mammalian expression system assessed as remaining activity at 1 uM by Kinomescan method relative to control; method in brief: as §1
Sequence of Glycogen synthase kinase-3 beta (Homo sapiens) (P49841 whole entry, looked up, the tested form may be a part): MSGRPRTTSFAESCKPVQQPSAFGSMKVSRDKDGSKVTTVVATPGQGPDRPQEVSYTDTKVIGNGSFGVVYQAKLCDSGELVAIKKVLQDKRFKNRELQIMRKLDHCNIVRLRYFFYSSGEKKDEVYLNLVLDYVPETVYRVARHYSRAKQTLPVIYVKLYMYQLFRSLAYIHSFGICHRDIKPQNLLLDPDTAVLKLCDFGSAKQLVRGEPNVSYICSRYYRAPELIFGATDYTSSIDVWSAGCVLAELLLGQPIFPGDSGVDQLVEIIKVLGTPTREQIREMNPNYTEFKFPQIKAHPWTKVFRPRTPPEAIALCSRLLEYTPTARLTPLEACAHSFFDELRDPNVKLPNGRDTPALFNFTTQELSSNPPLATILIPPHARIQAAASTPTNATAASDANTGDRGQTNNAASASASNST

[17] = biological target: T1, Dual specificity protein kinase CLK1; test: Inhibition of wild-type human full length CLK1 (M1 to I484 residues) expressed in bacterial expression system assessed as remaining activity at 1 uM by Kinomescan method relative to control; method in brief: as §1
[18] = Thermodynamic solubility of the compound at pH 6.8; assay type: physicochemical; details: buffer, read-out: Therm_solubility
Method in brief: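 Thermodynamic solubility measured at pH 6.8 in a single experiment, reported in […].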

[19] = Cmax in Sprague-Dawley rat at 1 mg/kg, iv; assay type: ADME, organism-based; set-up: route intravenous, dose 1 mg/kg; details: in vivo; method in brief: as §2
[20] = biological target: MAP kinase-interacting serine/threonine-protein kinase 2 (Homo sapiens, UniProt Q9HBH9); test: Binding affinity to wild-type human partial length MKNK2 (G63 to S388 residues) expressed in mammalian expression system measured after 1 hr by competitive binding assay
[21] = biological target: Cyclin-dependent kinase 2 (Homo sapiens) (UniProt P24941); test: Inhibition of wild-type human full length CDK2 (M1 to L298 residues) expressed in bacterial expression system assessed as remaining activity at 1 uM by Kinomescan method relative to control; method in brief: as §1
[22] = MRT in Sprague-Dawley rat at 1 mg/kg, iv; assay type: ADME, organism-based; details: in vivo; method in brief: as §2

Activity [1]: 54%
microsomal CLint [2]: 242 µL/min/mg
Kd [3]: 1200 nM
AUClast [5]: 275.3 ng·h/mL
Kd [6]: 10000 nM
t1/2 [7]: 12 min
BPR [8]: > 0.35
Kd [9]: 70 nM
C0 [10]: 1331.5 ng/mL
microsomal CLint [11]: 231 µL/min/mg
Kd [12]: 10000 nM
Activity [13]: 19%
Kd [14]: 360 nM
Activity [15]: 2.7%
Activity [16]: 94%
Activity [17]: 7.1%
solubility thermodynamic [18]: 100 µg/mL (≈ 416 µM)
Cmax [19]: 1082.8 ng/mL
Kd [20]: 1800 nM
Activity [21]: 100%
MRT [22]: 12 min
SMILES: CN(C)c1nccc(-c2cnn3ncccc23)n1
Activity [4]: Non-Toxic
